Bioassay records from PubChem.
MrgX1 ag: agonists of human MrgX1 receptor | MrgX1-HEK293 cells, Fluo-4 calcium fluorescence, agonist mode; active compounds read high | actives 0.44% (n = 310,000) | Q96LB2 | B-score at 10 µM | AID 588627;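 active = calcium response B-score plate-corrected fluorescence ratio at least 3 library SD, with starting fluorescence B-score inside 5 SD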
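System: HEK293 cells stably expressing human MrgX1 receptor; Dosing: test compound in the initial addition of three; Schedule: overnight plating, then 30 min 37 °C plus 30 min room-temperature dye loading; Detection: kinetic calcium dye fluorescence, Fluo-4 NW; Controls: per-plate positive and negative controls for Z′ factor.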
RGS4 pot: RGS4 potentiation or activation | HEK293 M3R/inducible RGS4, carbachol calcium flux Fluo4; active compounds read low | B-score at 10 µM | actives 0.92% (n = 310,000) | AID 463111;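 active = B-score of the integrated calcium signal more than 4 SD below the library mean, with starting fluorescence not abnormally high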;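 also: negative B-score means reduced calcium response which marks RGS4 activation or potentiation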
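test system = M3R-expressing HEK293 line, RGS4 induced by doxycycline | probe or stimulus = carbachol at ECmax as muscarinic agonist stimulus | timing = dye loading 30 min 37 °C, buffer rest 30 min RT | signal = calcium dye Fluo4 fluorescence | evaluation = B score from integrated fluorescence ratio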
MrgX1 antag: antagonists of human MrgX1 receptor; Q96LB2; MRGX1-HEK293 calcium flux, Fluo-4, BAM8-22 antagonism; active compounds read low; B-score at 10 µM; actives 1.3% (n = 310,000);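 active = calcium-response B-score plate-corrected more than 3 library SD below zero, starting fluorescence within 5 deviations, no agonist response on first addition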;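 also: peak minus trough fluorescence over baseline after final BAM8-22 challenge near maximal dose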
Kir21 block: inhibitors of mouse Kir2.1 inward-rectifier potassium channel; P35561; HEK293-Kir2.1, FluxOR thallium flux fluorescence; active compounds read low; B-score at 10 µM; actives 0.85% (n = 310,000); AID 1672;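 active = fluorescence ratio B-score at or below minus 3 SD of library scores, with starting-brightness B-score within 2 SD, cut at about -4.2 in these data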;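 also: channel flux triggered by added potassium and thallium sulfate stimulus; B-score of peak minus minimum fluorescence over baseline after thallium stimulus; more negative B-score means stronger Kir2.1 block with less thallium influx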
Target sequence (P35561 whole entry, looked up): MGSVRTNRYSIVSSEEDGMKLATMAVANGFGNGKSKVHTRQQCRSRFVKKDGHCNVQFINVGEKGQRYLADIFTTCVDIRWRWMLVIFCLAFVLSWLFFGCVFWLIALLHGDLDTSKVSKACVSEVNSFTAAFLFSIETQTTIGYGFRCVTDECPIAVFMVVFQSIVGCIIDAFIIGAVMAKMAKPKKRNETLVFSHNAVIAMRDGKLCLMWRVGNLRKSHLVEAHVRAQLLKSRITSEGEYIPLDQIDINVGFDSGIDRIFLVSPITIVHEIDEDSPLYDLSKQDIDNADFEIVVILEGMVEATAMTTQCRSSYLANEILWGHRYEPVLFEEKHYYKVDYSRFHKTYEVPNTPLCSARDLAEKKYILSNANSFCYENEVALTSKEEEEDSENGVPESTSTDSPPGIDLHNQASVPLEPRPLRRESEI
RGS4 block: inhibitors of human RGS4 | P49798 | HEK293 M3R/RGS4 inducible, Fluo-4 calcium flux; active compounds read high; triggered by carbachol at its EC20 | B-score at 10 µM | actives 0.45% (n = 310,000) | AID 463165;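 active = B-score, a plate-corrected calcium signal, over three deviations above library mean, with baseline fluorescence within five deviations of library mean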;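 also: RGS4 expression induced by doxycycline in cells with stable M3 receptor; B-score is computed from the integrated fluorescence ratio over baseline after carbachol; higher B-score means a larger calcium signal and so more RGS4 inhibition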
MrgX1 allo act: human MrgX1 positive allosteric modulation, primary screen. MrgX1-HEK293, Fluo-4 calcium flux, FDSS; active compounds read high. AID 588675. Q96LB2. actives 0.63% (n = 310,000). B-score at 10 µM;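 active = plate-corrected calcium response at least 3 library SD above typical, normal starting fluorescence, not activating the receptor alone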;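 also: compound read alongside a low EC10 to EC30 dose of BAM8-22 agonist; peak minus trough fluorescence over baseline measured at the second addition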
Numbers without * were called inactive; i = inactive; . = no result shown. Most compounds without a hit are left out; they make up all but 4.1% or so of the library.

SMILES	MrgX1 ag	RGS4 pot	MrgX1 antag	Kir21 block	RGS4 block	MrgX1 allo act
c1ccc(CN2CCC(Nc3ncnc4sccc34)CC2)cc1	i	i	i	-1.2	i	i
O=C(c1cccs1)c1no[n+]([O-])c1C(=O)c1cccs1	99*	-7*	i	-11	i	i
CCN(CC)c1ccc(/C=N/N2C(C)CCCC2C)c(O)c1 (stereo unspecified)	i	i	i	-1.3	i	7.7*
CC(C)(C)c1cc(C(=O)NNc2ccc(OC(F)(F)F)cc2)n(Cc2ccccc2)n1	i	i	i	-0.1	i	i
CCOC(=O)c1ccc(NC(=O)N2C3CCCC2CC(NC(C)=O)C3)cc1 (stereo unspecified)	i	i	i	-0.04	i	i
CC1(c2ccccc2)CC(c2ccccc2)=Nc2nonc2N1 (stereo unspecified)	i	i	i	-4.4*	i	i
O=C(c1ccco1)N1CCN(S(=O)(=O)c2ccc3c(c2)CCN3C(=O)C2CC2)CC1	i	i	i	0.09	i	i
CCOc1ccc(/C=C/C2=CC(C)(C)NC(=S)N2)cc1	i	i	i	-0.5	i	i
N#Cc1ccc(C(=O)NCC(c2ccco2)N2CCCC2)cc1 (stereo unspecified)	i	i	i	-1.1	i	i
COc1cccc2cc(-c3cn4cccc(C)c4n3)c(=O)oc12	38*	i	i	0.6	i	i
O=c1oc2ccccc2cc1-c1csc(NN=C2CCCCC2)n1	i	-7.5*	i	0.09	i	i
CCc1ccc(N/C(=N/c2nc(C)cc(C)n2)NC(C)=O)cc1	i	i	i	1.5	i	i
Nc1nc(NCC2CCCO2)nc(Nc2cccc(Cl)c2)c1[N+](=O)[O-] (stereo unspecified)	i	i	i	-1.5	i	i
CSc1c(C#N)c(N)nc2sc(C(=O)c3ccc(Cl)c(Cl)c3)c(N)c12	i	i	-5.2*	2.2	i	i
CN(C)N1C(N)=C(C#N)C(c2cccnc2)C2=C1CC(C)(C)CC2=O (stereo unspecified)	i	i	-4.8*	0.79	i	i
C#CCOCCOCCOCCNc1nc(N2CCN(C(=O)CCCCCCCCCCNC(=O)[C@H]([C@@H](C)CC)n3cc(CCCCCN)nn3)CC2)nc(N2CCN(C(=O)CCCCCCCCCCNC(=O)[C@H](CO)n3cc(CCCCCN)nn3)CC2)n1	108*	.	i	.	.	i
O=C(O)c1cccc(-c2ccc(/C=N/Nc3ccc([N+](=O)[O-])cc3)o2)c1	i	i	-7*	-1.2	i	i
O=C1NCC(c2ccccc2)C1C(=O)N/N=C\c1ccc(-c2ccc(Cl)c(Cl)c2)o1 (stereo unspecified)	i	i	i	-0.34	9*	i
OC(CNCc1ccccc1)Cn1ccc2ccccc21 (stereo unspecified)	i	i	i	-5.2*	i	i
CCCCOC(=O)CSCC(=O)Nc1cc(C)on1	i	i	i	-1.1	i	i
CCOC(=O)Nc1nc(C)c(C(=O)c2ccc(Cl)cc2)s1	i	i	i	-0.55	i	i
CCCCC(=O)NC(=S)NNC(=O)CCc1ccccc1	49*	i	i	-0.39	i	i
Fc1ccccc1CNCCC(Cc1ccccc1)c1ccc2c(c1)OCO2 (stereo unspecified)	i	i	i	-8.7*	i	i
Cc1nc(N2CCN(Cc3nc4ccccc4[nH]3)CC2)c2oc3ccccc3c2n1	i	i	i	1.6	i	i
CC(C)COc1ccc(-c2nnc(-c3ccco3)o2)cc1	i	i	i	0.03	i	i
CCCCn1c(N)c(N(CCC(C)C)C(=O)c2ccc3c(c2)OCO3)c(=O)[nH]c1=O	i	i	-5.7*	0.83	i	i
Clc1cccc(CNc2nc(-c3cccnc3)nc3ccccc23)c1	.	-9.2*	.	-0.82	i	.
COc1cccc(CNCCc2c[nH]c3ccccc23)c1OCc1ccccc1	i	i	i	-9.5*	i	i
COc1ccc(Cl)cc1NCCC(O)c1ccc(F)cc1 (stereo unspecified)	i	i	i	-4.8*	i	i
